Measurements pooled from the literature.
Protocols differ between the studies behind these lines.
Target: Cyclin-dependent kinase 13 (CDK13, Homo sapiens, UniProt Q14004)

SMILES	read-out	method	tested at	remaining binding
CCCCN(CCCC)C(=O)CN1C[C@H](c2cc(OC)c3c(c2)OCO3)[C@@H](C(=O)O)[C@@H]1CC(C)(C)CCC	cell-free assay	competition with immobilised ligand	1 µM	52.5%
O=C(NCCCN1CCOCC1)c1ccc(Nc2nccc(-c3cc4ccccc4s3)n2)cc1	binding	competition with immobilised ligand	1 µM	68%
CC(=O)C1=C(C)N(c2cccc(C(F)(F)F)c2)C(=O)N[C@@H]1c1ccc(C#N)nc1	cell-free assay	competition with immobilised ligand	1 µM	100%
O=C(NCC1CCOCC1)c1n[nH]cc1NC(=O)c1c(F)cccc1F	binding	competition with immobilised ligand	1 µM	66%
O=C(c1ccc(Nc2ncc(Cl)c(-c3ccc(Cl)s3)n2)cc1)N1CCC(N2CCCC2)CC1	binding	competition with immobilised ligand	1 µM	18%
C[C@H]1CCN(c2nccc(-c3cnn4ncccc34)n2)C1	binding		1 µM	84%
FC(F)(F)Oc1cccc(-c2cnc3ccc(-c4ccncc4)nn23)c1	cell-free assay	competition with immobilised ligand	5 µM	99%
COc1ccnn2ncc(-c3ccnc(N(C)C)n3)c12	binding		1 µM	69%
O=C(Nc1cccnn1)N1CC(C/C=C/c2cncc(Oc3ccc(C(F)(F)F)cn3)n2)C1	cell-free assay	competition with immobilised ligand	1 µM	98%
CNC(=O)[C@@H]1CC[C@@H](n2c(-c3ccc4cnccc4c3)nc3ccc(C(=O)NCc4cccc(C(N)=O)c4)cc32)C1	binding	competition with immobilised ligand	1 µM	100%
CC1CCCN1c1nccc(-c2cnn3ncccc23)n1 (stereo not drawn)	binding		1 µM	100%
COc1cnc(Nc2cccc(S(N)(=O)=O)c2)nc1N1CCN(c2ccccc2)CC1	binding	competition with immobilised ligand	1 µM	21%
N[C@@H]1CCN(c2nccc(-c3cnn4ncccc34)n2)C1	binding		1 µM	54%
CN(C)C(=O)Cn1cc(-c2nc([C@@](C)(c3ccc(-c4cnc(N)nc4)cc3)C3CC3)no2)cn1	cell-free assay	competition with immobilised ligand	1 µM	83%
CN(C)c1nccc(-c2cnn3ncccc23)n1	binding		1 µM	84%
O=C(O)[C@H]1[C@H](Cn2nnc3ccccc3c2=O)CC[C@@H]1C(=O)c1ccc(OCCC2CCOCC2)cc1	cell-free assay	competition with immobilised ligand	1 µM	93%
CN(C)c1ncc(F)c(-c2cnn3ncccc23)n1	binding		1 µM	96%
O=C(c1ccc(Nc2nccc(-c3cc4ccccc4s3)n2)cc1)N1CCC(N2CCCC2)CC1	binding	competition with immobilised ligand	1 µM	92%
